Data reported in ChEMBL document CHEMBL5126672, “Discovery of κ Opioid Receptor (KOR)-Selective d-Tetrapeptides with Improved In Vivo Antinociceptive Effect after Peripheral Administration” (ACS Med Chem Lett, 2022).
Activity calls are given as the source filed them. The rule behind the calls is not given here. Square brackets hold non-standard residues; d marks the D form. Peptide text beside a SMILES is read from it. dNle = CCCC[C@@H](N)C(=O)O

Key:
[1] = biological target: T1, Kappa-type opioid receptor (Cavia porcellus, UniProt P41144); test: Displacement of [3H]-HS665 from KOR in guinea pig brain membranes; format: cell membranes, Membrane
T1 sequence (P41144 whole entry): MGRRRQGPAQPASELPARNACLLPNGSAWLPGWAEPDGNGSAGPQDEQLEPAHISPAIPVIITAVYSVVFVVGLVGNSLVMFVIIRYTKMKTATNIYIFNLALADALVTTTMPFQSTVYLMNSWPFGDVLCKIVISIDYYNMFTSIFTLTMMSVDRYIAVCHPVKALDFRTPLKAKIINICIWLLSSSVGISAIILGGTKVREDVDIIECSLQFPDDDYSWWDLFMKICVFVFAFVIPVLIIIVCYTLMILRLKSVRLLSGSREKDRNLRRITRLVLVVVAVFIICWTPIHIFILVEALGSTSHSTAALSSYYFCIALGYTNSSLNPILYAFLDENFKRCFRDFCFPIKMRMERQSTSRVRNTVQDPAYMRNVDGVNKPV

[2] = biological target: T1, Kappa-type opioid receptor; test: (§1) Agonist activity at KOR in guinea pig brain membranes assessed as stimulation of [35S]GTPgammaS binding measured after 1 hr by liquid scintillation counting analysis; format: functional, cell membranes, Membrane
[3] = biological target: Kappa-type opioid receptor (Cavia porcellus) (UniProt P41144); test: as §1; format: functional, cell membranes; conditions: Membrane, filed as agonist, DDE = dose-dependent effect
Chain of Kappa-type opioid receptor (Cavia porcellus) (P41144 whole entry): as above

Mus musculus [4] = test: Antinociceptive activity in formalin-induced CD-1 mouse model of nociception assessed as reduction in total time spent in paw licking during late phase at 100 nmol, sc pretreated for 15 mins followed by formalin challenge measured after 10 to 40 mins by formalin test; format: functional, organism-based; conditions: time 15-55 min
Summary of the method: (§2)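 Subcutaneous injection into the mouse paw at 100 nmol/mouse, given 15 min before formalin challenge. Nociceptive behaviour was scored in the early and late phases against vehicle and U50,488H groups. Analysis used one-way ANOVA with Tukey's multiple comparisons test.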

Mus musculus [5] = test: Antinociceptive activity in formalin-induced CD-1 mouse model of nociception assessed as reduction in total time spent in paw licking during early phase at 100 nmol, sc pretreated for 15 mins followed by formalin challenge measured up to 10 mins by formalin test; format: functional, organism-based; conditions: time 25.0 min; summary of the method: as §2
Mus musculus [6] = test: Antinociceptive activity in CD-1 mouse assessed as maximum possible effect at 10 nmol, icv measured after 15 to 120 mins by tail-flick test; format: functional, organism-based; conditions: time 15-120 min
Summary of the method: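 Tail flick test in mice after intracerebroventricular injection of 10 nmol/mouse, with vehicle-treated and U50,488H control groups. Antinociception was expressed as maximum possible effect. N = 7 per group.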

[7] = Cmax in C57/BL6 mouse plasma at 13.9 mg/kg, iv administered via bolus by LC-MS/MS analysis; format: ADME, organism-based; parameters: dose 13.9 mg/kg, route iv
Summary of the method: (§3)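 Single intravenous bolus given to mice. Plasma concentrations were measured, and noncompartmental analysis gave Cmax, Tmax, t1/2 and AUC extrapolated to infinity. The calibration range was 10–1000 nM, with correlation coefficient >0.99 and the curve fit with 1/x2 weighting.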

[8] = Tmax in C57/BL6 mouse plasma at 13.9 mg/kg, iv administered via bolus by LC-MS/MS analysis; format: ADME, organism-based; summary of the method: as §3
[9] = Drug uptake in C57/BL6 mouse brain at 13.9 mg/kg, iv administered via bolus by LC-MS/MS analysis; format: ADME, organism-based; conditions: in vivo, BLD = below limit of detection
Summary of the method: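 Single intravenous bolus given to mice. Brain homogenates were analysed for drug exposure against a calibration curve spanning 10–1000 nM, fit with 1/x2 weighting.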

[10] = AUC (infinity) in C57/BL6 mouse plasma at 13.9 mg/kg, iv administered via bolus by LC-MS/MS analysis; format: ADME, organism-based; parameters: time infinity, dose 13.9 mg/kg, route iv; summary of the method: as §3
Mus musculus [11] = test: Antinociceptive activity in CD-1 mouse assessed as maximum possible effect at 20 umol/kg, iv measured after 15 to 120 mins by tail-flick test; format: functional, organism-based; conditions: dose 20.0 µmol/kg, time 15-120 min
Summary of the method: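 Intravenous dosing at 20 μmol/kg in mice, followed by tail flick testing with antinociception expressed as maximum possible effect. Vehicle-treated animals served as controls. N = 8.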

[12] = Half life in C57/BL6 mouse plasma at 13.9 mg/kg, iv administered via bolus by LC-MS/MS analysis; format: ADME, organism-based; summary of the method: as §3

SMILES | Ki [1] | EC50 [2] | Activity [3] | Activity (Mus musculus [4]) | Activity (Mus musculus [5]) | Activity (Mus musculus [6]) | Cmax [7] | Tmax [8] | Drug uptake [9] | AUC(0-inf) [10] | Activity (Mus musculus [11]) | half-life [12]
Oc1cccc(CCN(CCc2ccccc2)CC2CCC2)c1 | 1.91 nM | – | – | – | – | – | – | – | – | – | – | –
CCCC[C@@H](NC(=O)[C@@H](Cc1ccccc1)NC(=O)[C@H](N)Cc1ccc(O)cc1)C(=O)N[C@H](CCCNC(=N)N)C(N)=O | 1.11 nM | 9550 nM | Dde | – | – | – | – | – | – | – | – | –
CCCC[C@@H](NC(=O)[C@@H](Cc1cccc(F)c1)NC(=O)[C@H](N)Cc1ccccc1)C(=O)N[C@H](CCCNC(=N)N)C(N)=O | 3 nM | 1860 nM | Dde | Active | Active | Active | – | – | – | – | – | –
CCCC[C@@H](NC(=O)[C@@H](Cc1ccc(F)cc1)NC(=O)[C@H](N)Cc1ccccc1)C(=O)N[C@H](CCCNC(=N)N)C(N)=O | 0.92 nM | 955 nM | – | Active | Active | Active | 109 nM | 15 min | Bld | 0.0842 µM·h | Active | 20.6 min
CCCC[C@@H](NC(=O)[C@@H](Cc1ccccc1)NC(=O)[C@H](N)Cc1ccccc1)C(=O)N[C@H](CCCNC(=N)N)C(N)=O (H-[dF][dF][dNle][dR]-NH2) | 2.33 nM | 26.3 nM | – | – | – | Active | 93 nM | 5 min | Bld | 0.0364 µM·h | – | 12.7 min
CCCC[C@@H](NC(=O)[C@@H](Cc1ccccc1)NC(=O)[C@H](N)Cc1cccc(F)c1)C(=O)N[C@H](CCCNC(=N)N)C(N)=O | 1.28 nM | 22.4 nM | Dde | Active | Active | Active | – | – | – | – | Active | –
CCCC[C@@H](NC(=O)[C@H]1Cc2ccccc2CN1C(=O)[C@H](N)Cc1ccccc1)C(=O)N[C@H](CCCNC(=N)N)C(N)=O | 3.63 nM | 7.94 nM | – | – | – | – | – | – | – | – | – | –
CCCC[C@@H](NC(=O)[C@@H](Cc1ccccc1)NC(=O)[C@H](N)Cc1c[nH]c2ccccc12)C(=O)N[C@H](CCCNC(=N)N)C(N)=O | 3.07 nM | 5.13 nM | Dde | – | – | – | – | – | – | – | – | –
CCCC[C@@H](NC(=O)[C@@H](Cc1ccccc1)NC(=O)[C@H](N)Cc1ccccc1F)C(=O)N[C@H](CCCNC(=N)N)C(N)=O | 4.35 nM | 1350 nM | – | Active | Active | Active | – | – | – | – | – | –
